{
  "source": "ChEMBL document CHEMBL1146217",
  "about": "“Growth inhibition of Mycobacterium bovis, Mycobacterium tuberculosis and Mycobacterium avium in vitro: effect of 1-beta-D-2'-arabinofuranosyl and 1-(2'-deoxy-2'-fluoro-beta-D-2'-ribofuranosyl) pyrimidine nucleoside analogs” (J Med Chem, 2007)",
  "test_system": "Mycobacterium tuberculosis",
  "assay": "Antimycobacterial activity against drug-resistant Mycobacterium tuberculosis H37Rv at 2mg/mL by BACTEC assay",
  "assay_type": "functional, organism-based",
  "procedure,_shortened": "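Radiometric BACTEC 12B (7H12) vials with a growing inoculum of 2.5-5.0 × 10⁵ CFU/vial, two-fold compound dilutions, 37 °C. Growth index read daily in a BACTEC 460 until 1:100 inoculum controls reached GI 30. Percent inhibition = (GI test/GI control) × 100.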",
  "note": "Active and inactive are the calls of the source. No cut-off for these calls is given here.",
  "data": [
    {"smiles": "CO[C@H]1/C=C/O[C@@]2(C)Oc3c(C)c(O)c4c(O)c(c(/C=N/N5CCN(C)CC5)c(O)c4c3C2=O)NC(=O)/C(C)=C\\C=C\\[C@H](C)[C@H](O)[C@@H](C)[C@@H](O)[C@@H](C)[C@H](OC(C)=O)[C@@H]1C", "note": "[RIFAMPIN]", "values": [
      {"measurement": "Activity", "value": "inactive"}
    ]}
  ]
}
